≈ marks a conversion by molar mass, not a printed value.
Key:
[1] = tested on: A-375; assay: Antiproliferative activity against human A375 cells assessed as reduction in cell viability measured after 48 hrs by MTT assay; type: functional, cell-based; conditions: Homo sapiens, A-375, 48 h
[2] = Solubility of the compound in PBS; type: physicochemical
[3] = Acute toxicity in BALB/c mouse assessed as effect on blood ALB level at 800 mg/kg, po measured on day 14; type: organism-based; conditions: in vivo
Summary of the method: (§1)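 BALB/c mice, female and male, 6-8 weeks old, given oral doses within 24 h, up to 400 mg/kg (free compound) or 800 mg/kg (nanocrystal formulation). Watched for body weight loss, diarrhea, anorexia, skin ulcer and toxic death. Serum biochemistry panel was run at the end of treatment.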

[4] = Toxicity in NOD-SCID nude mouse xenografted with human Raji cells assessed as effect on body weight at 40 to 80 mg/kg/day, po administered 6 days a week for 3 weeks and measured every 3 days during compound dosing; type: organism-based; conditions: in vivo
Summary of the method: (§2)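 Mice, 6-7 weeks old, injected s.c. with 1×10^7 Raji cells in serum-free medium plus basement membrane matrix. At 100–200 mm3 tumours, randomised (n=6). Oral dosing 6 days/week for 3 weeks: 30 mg/kg/d free compound suspended in 5% NMP/95% PEG400, or 40 or 80 mg/kg/d nanocrystal. Body weight and tumour volume measured every 3 days.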

[5] = Acute toxicity in BALB/c mouse assessed as effect on spleen at 400 mg/kg, po measured on day 14 by H and E staining based light microscopic analysis; type: organism-based; conditions: in vivo
Summary of the method: (§3)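 Female and male BALB/c mice, 6-8 weeks old, dosed orally within 24 h at up to 400 mg/kg (free compound) or 800 mg/kg (nanocrystal). At the end of treatment, heart, liver, spleen, lung and kidney were sectioned, stained with H&E and imaged by light microscopy.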

[6] = Acute toxicity in BALB/c mouse assessed as effect on heart at 400 mg/kg, po measured on day 14 by H and E staining based light microscopic analysis; type: organism-based; conditions: in vivo; summary of the method: as §3
[7] = Toxicity in NOD-SCID nude mouse xenografted with human Raji cells assessed as death at 30 mg/kg/day, po administered 6 days a week for 3 weeks; type: organism-based; conditions: in vivo; summary of the method: as §2
[8] = molecular target: Dihydroorotate dehydrogenase (quinone), mitochondrial (Homo sapiens, UniProt Q02127); assay: Inhibition of human DHODH using dihydroorotate as substrate and CoQ10 as co-substrate preincubated for 30 mins followed by substrate addition by DCIP coupled microplate reader assay
Sequence of Dihydroorotate dehydrogenase (quinone), mitochondrial (Q02127 whole entry): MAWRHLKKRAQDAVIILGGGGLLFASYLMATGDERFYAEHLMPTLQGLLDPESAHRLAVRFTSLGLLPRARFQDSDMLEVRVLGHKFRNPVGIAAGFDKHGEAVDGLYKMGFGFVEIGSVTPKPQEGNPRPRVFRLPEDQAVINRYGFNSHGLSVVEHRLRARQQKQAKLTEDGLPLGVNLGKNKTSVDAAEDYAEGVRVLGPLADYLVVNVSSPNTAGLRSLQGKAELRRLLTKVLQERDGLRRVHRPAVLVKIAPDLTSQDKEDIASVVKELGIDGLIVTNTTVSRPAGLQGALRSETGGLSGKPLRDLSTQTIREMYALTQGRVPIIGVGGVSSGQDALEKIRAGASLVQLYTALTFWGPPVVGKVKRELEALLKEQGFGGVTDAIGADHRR

[9] = tested on: Raji; assay: Induction of mitochondrial membrane potential loss in human Raji cells measured after 48 hrs by TMRM staining based fluorescence assay; type: functional, cell-based
Summary of the method: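 Raji cells treated 48 h (CCCP as positive control), washed in PBS. Incubated with TMRM at 100 nM final for 15 min at 37 °C, fluorescence read at ex 510/em 580 nm. Mean ± SD.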

[10] = Half life in mouse liver microsomes at 1 uM in presence of NADPH by LC-MS analysis; type: ADME, Microsome
Summary of the method: (§4)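 Compound at 1 μM with 0.5 mg/mL human, rat or mouse liver microsomes and 1 mM NADPH. Stopped with acetonitrile at 0, 5, 15, 30, 45, 60 and 90 min, centrifuged. Supernatant analysed by LC-MS/MS.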

[11] = Toxicity in NOD-SCID nude mouse xenografted with human Raji cells assessed as death at 40 to 80 mg/kg/day, po administered 6 days a week for 3 weeks; type: organism-based; conditions: in vivo; summary of the method: as §2
[12] = Half life in human liver microsomes at 1 uM in presence of NADPH by LC-MS analysis; type: ADME, Microsome; summary of the method: as §4
[13] = Acute toxicity in BALB/c mouse assessed as effect on blood ALP level at 400 mg/kg, po measured on day 14; type: organism-based; conditions: in vivo; summary of the method: as §1
[14] = Acute toxicity in BALB/c mouse assessed as effect on blood LDH level at 400 mg/kg, po measured on day 14; type: organism-based; conditions: in vivo; summary of the method: as §1
[15] = Acute toxicity in BALB/c mouse assessed as effect on blood UA level at 800 mg/kg, po measured on day 14; type: organism-based; conditions: in vivo; summary of the method: as §1
[16] = Acute toxicity in BALB/c mouse assessed as effect on blood AST level at 400 mg/kg, po measured on day 14; type: organism-based; conditions: in vivo; summary of the method: as §1
[17] = tested on: Raji; assay: Induction of apoptosis in human Raji cells assessed as live cells at 0.063 uM measured after 48 hrs by Annexin V-FITC staining based flow cytometry (reference value: 98.09 %); type: functional
[18] = Acute toxicity in BALB/c mouse assessed as effect on blood LDLC level at 800 mg/kg, po measured on day 14; type: organism-based; conditions: in vivo; summary of the method: as §1
[19] = Acute toxicity in BALB/c mouse assessed as effect on blood AST level at 800 mg/kg, po measured on day 14; type: organism-based; conditions: in vivo; summary of the method: as §1
[20] = tested on: Raji; assay: Induction of apoptosis in human Raji cells assessed as live cells at 0.031 uM measured after 48 hrs by Annexin V-FITC staining based flow cytometry (reference value: 98.09 %); type: functional
[21] = Acute toxicity in BALB/c mouse assessed as effect on blood ALT level at 400 mg/kg, po measured on day 14; type: organism-based; conditions: in vivo; summary of the method: as §1
[22] = tested on: Raji; assay: Induction of apoptosis in human Raji cells assessed as late apoptotic cells at 0.063 uM measured after 48 hrs by Annexin V-FITC staining based flow cytometry (reference value: 0.7 %); type: functional
[23] = Acute toxicity in BALB/c mouse assessed as effect on kidney at 400 mg/kg, po measured on day 14 by H and E staining based light microscopic analysis; type: organism-based; conditions: in vivo; summary of the method: as §3
[24] = tested on: Raji; assay: Cell cycle arrest in human Raji cells assessed as accumulation at S phase at 0.125 uM measured after 24 hrs by propidium iodide/RNase staining based flow cytometry (reference value: 52%); type: functional
[25] = Toxicity in NOD-SCID nude mouse xenografted with human Raji cells assessed as dermatitis at 40 to 80 mg/kg/day, po administered 6 days a week for 3 weeks; type: organism-based; conditions: in vivo; summary of the method: as §2
[26] = Acute toxicity in BALB/c mouse assessed as effect on kidney at 800 mg/kg, po measured on day 14 by H and E staining based light microscopic analysis; type: organism-based; conditions: in vivo; summary of the method: as §3
[27] = Acute toxicity in BALB/c mouse assessed as effect on spleen at 800 mg/kg, po measured on day 14 by H and E staining based light microscopic analysis; type: organism-based; conditions: in vivo; summary of the method: as §3
[28] = tested on: Raji; assay: Antiproliferative activity against human Raji cells assessed as reduction in cell viability measured after 48 hrs by MTT assay; type: functional, cell-based; conditions: Homo sapiens, Raji, 48 h
[29] = Acute toxicity in BALB/c mouse assessed as effect on blood CK level at 800 mg/kg, po measured on day 14; type: organism-based; conditions: in vivo; summary of the method: as §1
[30] = Toxicity in NOD-SCID nude mouse xenografted with human Raji cells assessed as dermatitis at 30 mg/kg/day, po administered 6 days a week for 3 weeks; type: organism-based; conditions: in vivo; summary of the method: as §2
[31] = Acute toxicity in BALB/c mouse assessed as effect on blood BUN level at 800 mg/kg, po measured on day 14; type: organism-based; conditions: in vivo; summary of the method: as §1

## O=C1c2ccccc2C(=O)c2c1nnn2-c1cc(F)c(-c2ccccc2F)c(F)c1
[1]
  IC50: 20 nM
[2]
  solubility: 33.8 µg/mL (≈ 83.4 µM)
[3]
  Activity: Non-Toxic
[4]
  Activity: Non-Toxic
[5]
  Activity: Non-Toxic
[6]
  Activity: Non-Toxic
[7]
  Activity: Non-Toxic
[8]
  IC50: 4.5 nM
[9]
  Activity: Dose-dependent effect
[10]; liver microsomes
  half-life at 1 µM: 37 min
[10]; microsomes, 1 µM
  t1/2: 50 min
[11]
  Activity: Non-Toxic
[12]; liver microsomes
  half-life at 1 µM: 32 min
[12]; microsomes, 1 µM
  t1/2: 63 min
[13]
  Activity: Non-Toxic
[14]
  Activity: Non-Toxic
[15]
  Activity: Non-Toxic
[16]
  Activity: Non-Toxic
[17]
  Activity: 92.31%
[18]
  Activity: Non-Toxic
[19]
  Activity: Non-Toxic
[20]
  Activity: 93.14%
[21]
  Activity: Non-Toxic
[22]
  Activity: 4.26%
[23]
  Activity: Non-Toxic
[24]
  Activity: 86.31%
[25]
  Activity: Non-Toxic
[26]
  Activity: Non-Toxic
[27]
  Activity: Non-Toxic
[28]
  IC50: 160 nM
[29]
  Activity: Non-Toxic
[30]
  Activity: Non-Toxic
[31]
  Activity: Non-Toxic

Source: ChEMBL document CHEMBL4616673 (J Med Chem, 2020)
